CAL PDZ FP-1 = CAL PDZ peptide-binding inhibitors, primary screen, biochemical, fluorescence polarization, Cer-tagged CAL PDZ, HTS | AID 504414, 2011 | Golgi-associated PDZ and coiled-coil motif-containing protein (Homo sapiens), Q9HD26 | inhibition, % at 20 µM | purified CAL PDZ, TMR-peptide fluorescence polarization, 1 h | 330,000 compounds, 0.02% hits;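 active = highest replicate inhibition of at least 40%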;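 also: plate controls were DMSO neutral control wells for no effect and unlabeled competitor peptide control wells for full effect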
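material = purified tagged CAL PDZ domain construct (CerCALP) | buffer or medium = sodium phosphate/NaCl buffer pH 7.4 with TCEP, IgG, Thesit | reagent = TMR-labelled reporter peptide T*-PRC34 bound in PDZ groove | incubation = 1 h room-temperature incubation prior to read | measured by = fluorescence polarization (mP) | evaluation = percent inhibition from loss of millipolarization | control set = unlabelled peptide and DMSO controls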
DENV2 CPE rescue = inhibitors of DENV2 cytopathic effect, primary screen, cell-based, plate reader, single concentration. 350,000 compounds, 1.7% hits. DENV2-infected cells, cytopathic effect rescue. CPE inhibition, % at 9.99 µM. AID 651640, 2012; in the data active = CPE inhibition above about 20%, passing the limit was not always enough; inconclusive = no clear call, values can overlap the other calls; tested in BHK-21 cells;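 also: 0% = median of neutral control wells and 100% = median of positive control wells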
CAL PDZ FP-2 = untagged CAL PDZ binding inhibitors, primary screen, biochemical, fluorescence polarization, HTS | Golgi-associated PDZ and coiled-coil motif-containing protein (Homo sapiens), Q9HD26 | purified CAL PDZ, TMR-peptide fluorescence polarization, 1 h | inhibition, % at 24.9 µM | 300,000 compounds, 0.92% hits | AID 602252, 2012;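 active = mean inhibition of at least 30% with at least half of replicates also reaching 30%; inconclusive = no clear call, values can overlap the other calls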;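 also: 0% = DMSO neutral control and 100% = excess unlabeled competitor peptide PRC23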
S100A4 MyoIIA = inhibitors of S100A4-myosin IIA peptide binding, primary screen, biochemical, fluorescence polarization, TAMRA-MyoIIA peptide; Protein S100-A4 (Homo sapiens), P26447; AID 652163, 2013; 360,000 compounds, 0.14% hits; inhibition, % at 10.7 µM;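 active = mean inhibition of at least 70% across replicates, with every replicate also reaching that level; inconclusive = mean inhibition reaches 70% but some replicates fall short; inactive = mean inhibition below 70%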
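Test system: S100A4 monomer protein. Medium: HEPES buffer with Ca2+, pH 7.2. Reagent: fluorescent myosin IIA peptide, 5 nM. Compound dosing: single-point compound testing. Timing: 5 min between mix addition and reading. Benchmarks: DMSO neutral and TFP positive wells.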
SIRT5 inh = SIRT5 desuccinylase inhibitors, primary screen, biochemical, fluorescence imaging, single point, set 5. NAD-dependent protein deacylase sirtuin-5, mitochondrial (Homo sapiens), Q9NXA8. Purified SirT5, succinyl-peptide AMC, trypsin-coupled fluorescence. inhibition, % at 15 µM. 330,000 compounds, 1.1% hits. AID 652115, 2013; in the data active = inhibition above about 15%; inconclusive = no clear call, values can overlap the other calls
ERAP1 inh = human ERAP1 aminopeptidase inhibitors, primary screen, biochemical, single point, plate reader. inhibition, % at 10.7 µM. AID 652197, 2013. recombinant ERAP1, Leu-AMC fluorescence, 60 min. 340,000 compounds, 0.15% hits. Endoplasmic reticulum aminopeptidase 1 (Homo sapiens), Q9NZ08;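 active = mean replicate inhibition of at least 30%, or all replicates individually reaching that 30% level; inactive = mean below 30% and not every replicate reaching it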;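 also: 0% = neutral control wells and 100% = L-leucinethiol positive control wells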
Target sequence (Q9NZ08 whole entry, looked up): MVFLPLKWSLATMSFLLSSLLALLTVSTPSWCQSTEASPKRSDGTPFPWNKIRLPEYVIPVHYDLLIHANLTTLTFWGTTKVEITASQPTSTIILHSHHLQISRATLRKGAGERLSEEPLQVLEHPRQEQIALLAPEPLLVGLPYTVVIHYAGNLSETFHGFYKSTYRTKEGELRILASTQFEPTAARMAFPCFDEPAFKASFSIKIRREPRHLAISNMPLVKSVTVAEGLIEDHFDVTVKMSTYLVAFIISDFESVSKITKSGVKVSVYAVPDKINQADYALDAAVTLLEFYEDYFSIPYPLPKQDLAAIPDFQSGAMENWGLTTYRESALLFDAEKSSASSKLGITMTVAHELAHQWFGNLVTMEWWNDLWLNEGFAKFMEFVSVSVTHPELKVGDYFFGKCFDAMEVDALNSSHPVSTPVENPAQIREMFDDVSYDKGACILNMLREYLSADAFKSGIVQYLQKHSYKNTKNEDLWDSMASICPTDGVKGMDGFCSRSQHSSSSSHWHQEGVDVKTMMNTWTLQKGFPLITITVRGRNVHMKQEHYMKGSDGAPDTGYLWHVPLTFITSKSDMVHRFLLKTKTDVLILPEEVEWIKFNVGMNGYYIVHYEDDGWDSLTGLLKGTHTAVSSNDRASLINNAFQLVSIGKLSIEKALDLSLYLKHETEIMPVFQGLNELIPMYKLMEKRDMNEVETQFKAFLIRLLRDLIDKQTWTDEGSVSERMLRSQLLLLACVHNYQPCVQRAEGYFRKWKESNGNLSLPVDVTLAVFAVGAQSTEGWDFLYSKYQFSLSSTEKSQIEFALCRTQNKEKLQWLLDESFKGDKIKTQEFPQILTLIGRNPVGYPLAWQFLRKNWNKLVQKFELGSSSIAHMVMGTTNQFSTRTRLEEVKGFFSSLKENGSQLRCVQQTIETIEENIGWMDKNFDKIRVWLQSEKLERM
Active calls of the source: *; ? = inconclusive; . = no result given; ! = not confirmed by another sample. Hits are enriched below; roughly 2.9% of the tested compounds scored in any of these assays.

SMILES	CAL PDZ FP-1	DENV2 CPE rescue	CAL PDZ FP-2	S100A4 MyoIIA	SIRT5 inh	ERAP1 inh
Fc1ccc(-c2nc3ccc(Cl)cn3c2Cc2cccc(F)c2)cc1	.	-3	.	0	19*	1
CN(C)c1ccc(C#Cc2ccc3cc(CCO)oc(=O)c3c2)cc1	1	.	-3	.	.	.
O=C(CSc1nnc(CNC(=O)c2c(F)cccc2Cl)o1)NC1CCCC1	-1	15	74*	-3	1	-4
CS(=O)(=O)N[C@@H]1C[C@@H]2O[C@@H](CO)CC[C@@H]2O[C@@H]1CCc1ccc(-c2ccccc2F)cc1	.	21*	.	-2	3	2
COC(=O)[C@H]1[C@H](CO)[C@H]2Cn3c(ccc(/C=C/c4ccccc4)c3=O)[C@H]2N1C(=O)c1cnccn1	.	-7	.	11	13	1
CC(C)NC(=O)Nc1cccc2c1O[C@H](CN(C)C(=O)Nc1ccccc1)[C@@H](C)CN([C@@H](C)CO)C2=O	.	48*	.	-9	0	-3
C[C@@H]1CN([C@H](C)CO)S(=O)(=O)c2ccc(-c3cccnc3)cc2O[C@@H]1CN(C)C(=O)c1cccc(F)c1	.	1	.	0	4	-3
C[C@H](CO)N1C[C@H](C)[C@H](CN(C)S(=O)(=O)c2ccc(C#N)cc2)Oc2ncc(C#Cc3ccccc3)cc2C1=O	.	17	.	-11	4	-1
N#C/C(=C\c1ccncc1)c1nc2ccccc2[nH]1	0	-6	-6	-2	-5	-2
CC(C)N1CCN(Cc2cc(F)ccc2-n2cccn2)CC1CCO (stereo unspecified)	1	13	0	-4	20*	2
COc1ccc(NC(=O)N2CC(=O)N3[C@H](C2)[C@@H](c2ccc(C#CCC4CCCC4)cc2)[C@@H]3CO)cc1	.	2	.	-5	14	0
Cc1c(NC2=NC(C)(C)Cc3ccccc32)c(=O)n(-c2ccccc2)n1C	0	.	-3	.	.	.
Nc1nc(-c2cccnc2)nc2sc3c(c12)CCCC3	-5	4	-1	-1	-9	-2
Cc1ccc(-c2nc3c(c(=O)[nH]c(=O)n3Cc3ccccc3)n2C)o1	-2	.	31*	5	-2	3
C[C@@H]1CN([C@@H](C)CO)C(=O)Cc2cc(NC(=O)c3ccncc3)ccc2O[C@@H]1CN(C)S(C)(=O)=O	.	-5	.	1	-3	0
COCC(=O)Nc1ccc2c(c1)[C@@H]1C[C@H](CC(=O)N(C)C)O[C@@H](CO)[C@@H]1O2	.	30*	.	-10	-3	-3
CCCC(=O)N1CC2(C1)CN(S(=O)(=O)c1ccc(C)cc1)[C@H](CO)c1[nH]c3cc(OC)ccc3c12	.	-1	.	4	15*	-2
COc1ccccc1CNC(=O)C[C@H]1C[C@H]2c3cc(NS(C)(=O)=O)ccc3O[C@H]2[C@@H](CO)O1	.	3	.	3	-4	2
CC1(c2ccc3c(c2)OCO3)NC(=O)N(CC(=O)Nc2ccccc2[N+](=O)[O-])C1=O (stereo unspecified)	-1	3	46*	-1	0	0
COc1ccccc1N(CC(=O)N1CCCCCC1)S(=O)(=O)c1ccc(C)cc1	-3	15	0	-2	1	3
Cc1cc2c(cc1S(=O)(=O)N1CCN(c3cccc(C)c3C)CC1)OCCN2C	-1	-6	.	153*	1	1
COC(=O)C[C@H]1CC[C@@H]2[C@@H](COc3ccc(NC(=O)Nc4c(C)noc4C)cc3C(=O)N2C)O1	.	10	.	0	1	0
COc1ccc(C(=O)NCc2nnc(SCC(=O)NC3CCCCC3)n2C)cc1	-1	0	-2	8	-3	30*
CC(=O)N(C)C[C@@H]1Oc2cc(Br)ccc2S(=O)(=O)N([C@@H](C)CO)C[C@@H]1C	.	-7	.	4	-2	-1
CCS(=O)(=O)Nc1ccc2c(c1)C(=O)N(C)C[C@H](OC)[C@H](C)CN(C(C)=O)[C@H](C)CO2	.	24*	.	9	0	3
SMILES	CAL PDZ FP-1	DENV2 CPE rescue	CAL PDZ FP-2	S100A4 MyoIIA	SIRT5 inh	ERAP1 inh
CO[C@@H]1CN(C)C(=O)c2cc(NC(=O)CC(F)(F)F)ccc2OC[C@H](C)N(C(=O)C2CC2)C[C@H]1C	.	0	.	-35	-1	-4
O=C(O)C(Cc1ccccc1)NS(=O)(=O)c1ccc(Cl)cc1 (stereo unspecified)	-4	-3	-2	2	2	-1
C[C@@H]1CN([C@@H](C)CO)C(=O)c2cc(NC(=O)Nc3ccc(C(F)(F)F)cc3)ccc2O[C@@H]1CN(C)C(=O)Nc1ccc2c(c1)OCO2	.	10	.	-5	15*	-2
C[C@@H]1CCCCO[C@H](CN(C)S(=O)(=O)c2ccccc2)[C@@H](C)CN([C@@H](C)CO)C(=O)c2cc(NC(=O)Nc3ccccc3)ccc2O1	.	-1	.	11	8	1
C[C@@H]1CN([C@@H](C)CO)C(=O)CCCn2nncc2CO[C@H]1CN(C)Cc1ccc(Cl)c(Cl)c1	.	-2	.	1	16*!	-1
C#CCOCCOCCOCCNc1nc(N2CCN(C(=O)Cn3cc(CCO)nn3)CC2)nc(N2CCN(C(=O)[C@H]([C@@H](C)O)n3cc(CCCCN)nn3)CC2)n1	0	21*	-4	-2	.	.
COc1cccc(/C=C/C(=O)NCCc2ccc(OC)c(OC)c2)c1	1	99*	-4	3	.	2
Cc1cc(C)cc(NC(=O)N2CCCC2C(=O)NCc2ccco2)c1 (stereo unspecified)	0	-3	76*	-3	-2	2
CCCC(=O)Nc1ccc2c(c1)C(=O)N(C)C[C@@H](OC)[C@H](C)CN(Cc1nccs1)[C@H](C)CO2	.	-1	.	-11	-4	.
Cc1cc2oc3ccc(NCCCN4CCOCC4)cc3c(=O)c2cc1C	-1	37*	0	-4	-1	3
CCC(=O)N1C[C@H](C)[C@H](OC)CN(C)C(=O)c2ccc(NC(=O)Nc3ccccc3)cc2OC[C@@H]1C	.	2	.	-1	2	-1
Cc1noc(C)c1NC(=O)Nc1ccc2c(c1)CC(=O)N([C@@H](C)CO)C[C@@H](C)[C@@H](CN(C)Cc1ccc(C(F)(F)F)cc1)O2	.	-9	.	-6	-3	-2
CCOC(=O)[C@]12CCC=C1N(CCC1=CCCCC1)C(=O)[C@H](CC(=O)NCc1ccccc1)C2	.	-9	.	-2	-11	0
